# From ChEMBL document CHEMBL1134845, “Syntheses and biological activities of a novel group of steroidal derived inhibitors for human Cdc25A protein phosphatase” (J Med Chem, 2001)
# Assays:
# SN12C [1] = assay: Growth inhibitory activity was determined against SN12C cancer cell line of Renal cancer; assay type: functional; settings: Homo sapiens
# In short: (§1)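 NCI 60 human tumour cell line screen run at the National Cancer Institute. Cell growth and viability read with the protein stain sulforhodamine B, which binds basic amino acids of cells left attached after washing. […] MG MID is the mean GI50 calculated over all panels.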
# LOX IMVI = assay: Growth inhibitory activity was determined against LOX IMVI cancer cell line of melanoma; assay type: functional, Homo sapiens; settings: Homo sapiens, LOX IMVI; in short: as §1
# U-251 = assay: Growth inhibitory activity was determined against U-251 cancer cell line of CNS cancer; assay type: functional; settings: Homo sapiens; in short: as §1
# NCI/ADR-RES = assay: Growth inhibitory activity was determined against NCI/ADR-RES cancer cell line of Breast cancer; assay type: functional, Homo sapiens; settings: Homo sapiens, NCI/ADR-RES; in short: as §1
# NCI-H23 = assay: Growth inhibitory activity was determined against NCI-H23 cancer cell line of non-small cell lung cancer; assay type: functional, Homo sapiens; settings: Homo sapiens, NCI-H23; in short: as §1
# [2] = molecular target: T1, M-phase inducer phosphatase 1 (Homo sapiens, UniProt P30304); assay: Inhibitory activity tested against cell division cycle 25A (assay using fluorescein diphosphate (FDP) as substrate)
# T1 sequence (P30304 whole entry): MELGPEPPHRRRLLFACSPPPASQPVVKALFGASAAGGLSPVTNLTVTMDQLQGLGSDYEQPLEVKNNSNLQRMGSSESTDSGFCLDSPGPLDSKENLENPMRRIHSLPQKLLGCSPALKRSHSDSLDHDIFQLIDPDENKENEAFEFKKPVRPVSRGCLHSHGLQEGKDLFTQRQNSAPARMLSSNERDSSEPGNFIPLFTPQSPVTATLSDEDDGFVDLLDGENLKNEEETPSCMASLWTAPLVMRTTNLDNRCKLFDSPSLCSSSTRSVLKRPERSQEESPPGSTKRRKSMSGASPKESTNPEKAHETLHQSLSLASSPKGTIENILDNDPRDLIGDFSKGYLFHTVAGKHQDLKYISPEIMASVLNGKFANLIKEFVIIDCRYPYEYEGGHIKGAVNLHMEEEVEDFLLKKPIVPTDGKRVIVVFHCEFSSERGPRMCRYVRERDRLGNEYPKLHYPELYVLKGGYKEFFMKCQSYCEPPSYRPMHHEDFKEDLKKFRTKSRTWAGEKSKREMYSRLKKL
# In short: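 Recombinant human GST-Cdc25A fusion protein, each batch calibrated so that FDP was dephosphorylated linearly over 20 min. Fluorescein diphosphate was the substrate. Reactions ran 15 min at 25 °C in the dark and were stopped with sodium orthovanadate. IC50 came from at least two independent runs, each in triplicate.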
# SF-539 = assay: Growth inhibitory activity was determined against SF-539 cancer cell line of CNS cancer; assay type: functional; settings: Homo sapiens; in short: as §1
# SF-268 = assay: Growth inhibitory activity was determined against SF-268 cancer cell line of CNS cancer; assay type: functional; settings: Homo sapiens; in short: as §1
# COLO 205 = assay: Growth inhibitory activity was determined against COLO 205 cancer cell line colon cancer; assay type: functional, Homo sapiens; settings: Homo sapiens, COLO 205; in short: as §1
# SK-MEL-5 [3] = assay: Growth inhibitory activity was determined against SK-MEL-5 cancer cell line of melanom; assay type: functional; settings: Homo sapiens; in short: as §1
# NCI-H522 = assay: Growth inhibitory activity was determined against NCI-H522 cancer cell line of non-small cell lung cancer; assay type: functional; settings: Homo sapiens; in short: as §1
# UO-31 [4] = assay: Growth inhibitory activity was determined against UO-31 cancer cell line of Renal cancer; assay type: functional; settings: Homo sapiens; in short: as §1
# PC-3 = assay: Growth inhibitory activity was determined against PC-3 cancer cell line of Prostate cancer; assay type: functional; settings: Homo sapiens; in short: as §1
# OVCAR-8 = assay: Growth inhibitory activity was determined against OVCAR-8 cancer cell line of Ovarian cancer; assay type: functional; settings: Homo sapiens; in short: as §1
# OVCAR-3 = assay: Growth inhibitory activity was determined against OVCAR-3 cancer cell line of Ovarian cancer; assay type: functional; settings: Homo sapiens; in short: as §1
# T47D = assay: Growth inhibitory activity was determined against T-47D cancer cell line of Breast cancer; assay type: functional, Homo sapiens; settings: Homo sapiens, T47D; in short: as §1
# HCC 2998 = assay: Growth inhibitory activity was determined against HCC2998 cancer cell line colon cancer; assay type: functional, Homo sapiens; settings: Homo sapiens, HCC 2998; in short: as §1
# HT-29 = assay: Growth inhibitory activity was determined against HT-29 cancer cell line colon cancer; assay type: functional, Homo sapiens; settings: Homo sapiens, HT-29; in short: as §1
# BT-549 (Homo sapiens) = assay: Growth inhibitory activity was determined against BT-549 cancer cell line of Breast cancer; settings: Homo sapiens, BT-549
# A549 [5] = assay: Growth inhibitory activity was determined against A549/ATCC cancer cell line of non-small cell lung cancer; assay type: functional, Homo sapiens; settings: Homo sapiens, A549; in short: as §1
# 786-0 [6] = assay: Growth inhibitory activity was determined against 786-0 cancer cell line of Renal cancer; assay type: functional; settings: Homo sapiens; in short: as §1
# [7] = molecular target: T2, Receptor-type tyrosine-protein phosphatase C (Homo sapiens, UniProt P08575); assay: Inhibitory activity tested against Human CD45 Phosphatase (assay using p-nitrophenyl phosphate (pNPP) as substrate)
# T2 sequence (P08575 whole entry): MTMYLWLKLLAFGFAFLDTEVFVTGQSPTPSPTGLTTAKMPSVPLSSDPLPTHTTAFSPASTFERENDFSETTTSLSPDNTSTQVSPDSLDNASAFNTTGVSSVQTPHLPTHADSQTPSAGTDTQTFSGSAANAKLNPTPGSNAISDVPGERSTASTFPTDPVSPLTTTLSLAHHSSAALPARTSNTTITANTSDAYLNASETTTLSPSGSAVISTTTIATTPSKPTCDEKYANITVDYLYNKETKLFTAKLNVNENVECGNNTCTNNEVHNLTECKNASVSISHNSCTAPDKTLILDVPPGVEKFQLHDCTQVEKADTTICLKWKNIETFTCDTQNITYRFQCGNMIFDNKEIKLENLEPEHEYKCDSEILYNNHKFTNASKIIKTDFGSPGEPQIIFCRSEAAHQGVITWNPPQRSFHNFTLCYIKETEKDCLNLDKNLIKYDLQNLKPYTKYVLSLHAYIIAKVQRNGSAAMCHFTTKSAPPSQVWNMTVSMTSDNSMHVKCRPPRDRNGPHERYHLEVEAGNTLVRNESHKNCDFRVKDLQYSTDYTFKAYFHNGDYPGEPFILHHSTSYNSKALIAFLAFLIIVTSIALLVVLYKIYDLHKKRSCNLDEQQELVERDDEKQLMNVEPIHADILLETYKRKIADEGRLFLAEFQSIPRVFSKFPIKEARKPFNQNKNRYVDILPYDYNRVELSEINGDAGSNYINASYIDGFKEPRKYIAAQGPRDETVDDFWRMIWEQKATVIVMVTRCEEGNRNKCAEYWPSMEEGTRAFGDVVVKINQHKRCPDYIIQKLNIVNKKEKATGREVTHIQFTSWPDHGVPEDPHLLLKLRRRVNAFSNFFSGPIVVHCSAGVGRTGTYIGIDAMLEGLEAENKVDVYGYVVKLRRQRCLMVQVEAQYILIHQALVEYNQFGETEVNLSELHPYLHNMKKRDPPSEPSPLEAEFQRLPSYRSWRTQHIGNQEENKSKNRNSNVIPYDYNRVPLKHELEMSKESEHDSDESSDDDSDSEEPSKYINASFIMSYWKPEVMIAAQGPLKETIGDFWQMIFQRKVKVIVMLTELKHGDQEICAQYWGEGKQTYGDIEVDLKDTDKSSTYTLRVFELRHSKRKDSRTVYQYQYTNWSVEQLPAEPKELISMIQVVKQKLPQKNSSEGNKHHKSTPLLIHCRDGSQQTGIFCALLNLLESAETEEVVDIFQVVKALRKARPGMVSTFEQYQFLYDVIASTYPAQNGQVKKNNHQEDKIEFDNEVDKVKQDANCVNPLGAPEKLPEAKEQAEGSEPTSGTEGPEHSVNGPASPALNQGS
# UO-31 [8] = assay: Growth inhibitory activity was determined against UO-31 cancer cell line of renal cancer; assay type: functional; settings: Homo sapiens; in short: as §1
# [9] = molecular target: T1, M-phase inducer phosphatase 1; assay: Inhibitory activity tested against cell division cycle 25A (assay using p-nitro phenyl phosphate (pNPP) as substrate)
# 786-0 [10] = assay: Growth inhibitory activity was determined against 786-0 cancer cell line of renal cancer; assay type: functional; settings: Homo sapiens; in short: as §1
# A549 [11] = assay: Inhibitory activity against A549 human adenocarcinoma; assay type: functional, cell-based
# In short: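 Soft agar clonogenic assay of anchorage-independent growth, using HT-29 colon and A549 lung adenocarcinoma cells. The value is the compound concentration that cut colony number to 50% of control.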
# SK-MEL-5 [12] = assay: Growth inhibitory activity was determined against SK-MEL-5 cancer cell line of melanoma; assay type: functional, Homo sapiens; settings: Homo sapiens, SK-MEL-5; in short: as §1
# SN12C [13] = assay: Growth inhibitory activity was determined against SN12C cancer cell line of renal cancer; assay type: functional; settings: Homo sapiens; in short: as §1
SMILES,GI50 (LOX IMVI),GI50 (U-251),GI50 (NCI/ADR-RES),GI50 (NCI-H23),IC50 [2],GI50 (SF-539),GI50 (SF-268),GI50 (COLO 205),GI50 (NCI-H522),GI50 (PC-3),GI50 (OVCAR-8),GI50 (OVCAR-3),GI50 (T47D),GI50 (HT-29),GI50 (BT-549 (Homo sapiens)),GI50 (A549 [5]),other results
CC(C)CCC[C@@H](C)[C@H]1CC[C@H]2[C@H](CC(=O)O)[C@@H]([C@@]3(C)CCCCC3=O)CC[C@]12C,16.7 µM,14 µM,14.6 µM,19 µM,5.9 µM,> 25 µM,> 25 µM,> 25 µM,> 25 µM,16 µM,13.5 µM,> 25 µM,16.9 µM,15.7 µM,13 µM,10.8 µM,GI50 (SN12C [1]): 13.4 µM; GI50 (SK-MEL-5 [3]): > 25 µM; GI50 (UO-31 [4]): > 25 µM; GI50 (HCC 2998): 18.8 µM; GI50 (786-0 [6]): 18.5 µM
CC(C)CCCC(C)[C@H]1CC[C@H]2[C@@H]3CC(=O)O[C@](C)(CC/C=C\C#N)[C@H]3CC[C@]12C (some centres undefined),5.15 µM,9.49 µM,> 25 µM,14.8 µM,29 µM,> 25 µM,3.19 µM,8.49 µM,0.89 µM,9.73 µM,8.72 µM,13.3 µM,8.35 µM,4.85 µM,> 25 µM,15 µM,IC50 [7]: > 100 µM; GI50 (UO-31 [8]): 0.39 µM; IC50 [9]: > 100 µM; GI50 (786-0 [10]): 7.54 µM; IC50 (A549 [11]): 7.2 µM; GI50 (SK-MEL-5 [12]): 4.57 µM; GI50 (SN12C [13]): 5.08 µM
